Assay [1] can be described thus: activators raising VEGF transcript levels via HIF – cell-based, U2OS, RT-PCR, dry powder, set 3, orthogonal assay for HIF pathway activator project, dose response (AID 493230). The conditions noted are these: U2OS VEGF mRNA induction, RT-PCR; at 38 µM (top of the series). The procedure, abridged:
(§1)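 Assay system: U2OS osteosarcoma cells / Medium: DMEM without phenol red, 10% FBS / Schedule: 24 h plating, then 24 h compound exposure at 37 °C / Technique: TaqMan RT-PCR, VEGF-A vs beta-actin / Benchmarks: DMSO control / Repeats: duplicates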

In assay [2] the test system is U2OS VEGF mRNA induction, RT-PCR. The description is as above. The procedure, abridged: as §1

Where “and” joins values, the source holds several entries; their conditions need not be identical. Identical values can stand only once. Calls of active or inactive are those of the source.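 The calls were made as follows: active = VEGF mRNA rise whose fitted curve reaches 40% activation within the highest concentration tested on that sample; inactive = the rest, including effects opposite to expected.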

Turning to `O=C(NCCN1CCCCC1)c1cc(-c2ccccc2)on1`, the activation in assay [1] was 2.31% (inactive).
Regarding `Cn1c(-c2ccccc2)cnc1NC(=O)c1cc(-c2ccccc2)on1`, in assay [2], the AC40 was 24.6 µM.
Same read-out and setting: for `CC(Nc1nc(-c2ccccn2)nnc1-c1ccccc1)c1ccccc1` (configuration not stated) the value was 1.55 µM; for `C=CCNc1nc(-c2ccccn2)nnc1-c1ccccc1`, 4.08 µM; for `c1ccc(-c2nnc(-c3ccccn3)nc2N2CCC(C3CCCCC3)C2)cc1` (configuration not stated), 0.535 µM.
As for `c1ccc(CCNc2nc(-c3ccccn3)nnc2-c2ccccc2)cc1`, the AC40 in assay [2] was 5.17 µM.
Same read-out and setting: for `O=C(NCCN1CCOCC1)c1cc(-c2ccccc2)on1` the value was 29.1 µM; for `Oc1ccc(CN2CCC(Cc3ccccc3)CC2)c2cccnc12`, 6.73 µM.
Same read-out and setting: for `c1ccc(-c2nnc(-c3ccccn3)nc2NCC2CC2)cc1` the value was 2.29 µM; for `O=C(NC1CCc2ccccc2C1)c1cc(-c2ccccc2)on1` (configuration not stated), > 38 µM (inactive).
In the case of `O=C(c1cc(-c2ccccc2)on1)N1CCN(c2ccncc2)CC1`, the AC40 in assay [2] is 35.8 µM.
Regarding `O=C(Nc1nc2ccccc2s1)c1cc(-c2ccccc2)on1`, the AC40 in assay [2] was > 38 µM (inactive).
For the compound `Oc1ccc(CNC2Cc3ccccc3C2)c2cccnc12`, the AC40 in assay [2] was 12.9 µM.
As to `Oc1ccc(CNC2CCc3ccccc32)c2cccnc12` (configuration not stated), the AC40 in assay [2] was 27.1 µM.
Same read-out and setting: for `C[C@@H](Nc1nc(-c2ccccn2)nnc1-c1ccccc1)c1ccccc1` the value was 1.45 µM; for `c1ccc(-c2nnc(-c3ccccn3)nc2N2CCN(c3ccncc3)CC2)cc1`, 2.91 µM.
Turning to `Cn1c(NC(=O)c2cc(-c3ccccc3)on2)nc2ccccc21`, the activation in assay [1] is -8.77% (inactive).
As to `O=C(NCC1CCCCC1)c1cc(-c2ccccc2)on1`, the activation in assay [1] is 5.37% (inactive).
As to `OCC1CCN(c2nc(-c3ccccn3)nnc2-c2ccccc2)CC1`, the AC40 in assay [2] was 10.9 µM.
Take `CC(C)(C)c1ccc(CNc2nc(-c3ccccn3)nnc2-c2ccccc2)cc1`: the AC40 in assay [2] was 0.401 µM.
Same read-out and setting: the same measure for `c1ccc(-c2cccc(CNc3nc(-c4ccccn4)nnc3-c3ccccc3)c2)cc1`: 0.529 µM; for `O=C(NCCCO)c1cc(-c2ccccc2)on1`: 15.7 µM; for `Cc1cccc(CNc2nc(-c3ccccn3)nnc2-c2ccccc2)c1`: 1.48 µM.
With `Cc1ccccc1CNc1nc(-c2ccccn2)nnc1-c1ccccc1`, the AC40 in assay [2] is 0.853 µM.
Take `Cc1ccc(CNc2nc(-c3ccccn3)nnc2-c2ccccc2)cc1`: the AC40 in assay [2] was 1.01 µM.
With `O=C(Nc1ncc(-c2ccccc2)o1)c1cc(-c2ccccc2)on1`, in assay [1], the activation was 6.52% (inactive).
For `c1ccc(-c2csc(Nc3nc(-c4ccccn4)nnc3-c3ccccc3)n2)cc1`, the AC40 in assay [2] was 0.495 µM.
In the case of `COc1ccc(CNc2nc(-c3ccccn3)nnc2-c2ccccc2)cc1`, the AC40 in assay [2] is 1.24 µM.
Same read-out and setting: the same measure for `C[C@@H](Nc1nc(-c2ccccn2)nnc1-c1ccccc1)C1CCCCC1`: 0.545 µM.
As to `O=C(c1cc(-c2ccccc2)on1)N1CCc2cccnc21`, the activation in assay [1] is -0.596% (inactive).
Turning to `O=C(NCC1CC1)c1cc(-c2ccccc2)on1`, the AC40 in assay [2] was 24.9 µM.
The same measure, in the same setting: for `OCC1CCN(Cc2ccc(O)c3ncccc23)CC1` the value was 2.6 µM; for `c1ccc(-c2nnc(-c3ccccn3)nc2NCCN2CCOCC2)cc1`, 7.65 µM; for `Cc1cccc(NC(=O)c2cc(-c3ccccc3)on2)n1`, > 38 µM (inactive).
Regarding `COc1ccccc1N1CCN(Cc2ccc(O)c3ncccc23)CC1`, the AC40 in assay [2] is 0.384 µM.
With `O=C(Nc1cnc2ccccc2c1)c1cc(-c2ccccc2)on1`, the activation in assay [1] is 4.77% (inactive).
Consider `O=C(Nc1ccc2ccccc2n1)c1cc(-c2ccccc2)on1`, for which the activation in assay [1] was 6.04% (inactive).
As to `CCCCNC(=O)c1cc(-c2ccccc2)on1`, the AC40 in assay [2] is 25 µM.
As to `CN1CCN(c2nc(-c3ccccn3)nnc2-c2ccccc2)CC1`, the AC40 in assay [2] is 5.84 µM.
Consider `c1ccc(-c2nnc(-c3ccccn3)nc2NCC2CCCCC2)cc1`, for which, in assay [2], the AC40 was 1.4 µM.
Take `O=C(c1cc(-c2ccccc2)on1)N1CCC(CO)CC1`: the activation in assay [1] was 2.91% (inactive).
In the case of `c1ccc(-c2cnc(Nc3nc(-c4ccccn4)nnc3-c3ccccc3)s2)cc1`, the AC40 in assay [2] was 0.433 µM.
For the compound `O=C(Nc1nc(-c2ccccc2)cs1)c1cc(-c2ccccc2)on1`, the activation in assay [1] was 12.2% (inactive).
`C[C@H](Nc1nc(-c2ccccn2)nnc1-c1ccccc1)C1CCCCC1`: the AC40 in assay [2] is 1.06 µM.
In the case of `CN1CCN(C(=O)c2cc(-c3ccccc3)on2)CC1`, in assay [1], the activation is -2.38% (inactive).
Take `c1ccc(CNc2nc(-c3ccccn3)nnc2-c2ccccc2)cc1`: the AC40 in assay [2] is 1.45 µM.
With `Oc1ccc(CN2CCc3ccccc3C2)c2cccnc12`, the AC40 in assay [2] is 3.02 µM and 6.18 µM.
Still for that read-out and setting: the same measure for `c1ccc(-c2nnc(-c3ccccn3)nc2NCc2ccccn2)cc1`: 4.1 µM.
Still for that read-out and setting: the same measure for `Clc1cccc(CNc2nc(-c3ccccn3)nnc2-c2ccccc2)c1`: 0.953 µM; for `COc1cccc(CNc2nc(-c3ccccn3)nnc2-c2ccccc2)c1`: 1.21 µM; for `CC(C)(C)CCNC(=O)c1cc(-c2ccccc2)on1`: > 38 µM (inactive).
Consider `Cc1cccc(CNC(=O)c2cc(-c3ccccc3)on2)c1`, for which the activation in assay [1] was 9.8% (inactive).
On the same count and under the same terms, the same measure for `Cc1ccc(CNC(=O)c2cc(-c3ccccc3)on2)cc1`: -2.87% (inactive).
Consider `CN(C)c1nc(-c2ccccn2)nnc1-c1ccccc1`, for which the AC40 in assay [2] was 6.76 µM.
In the case of `CC1CN(Cc2ccc(O)c3ncccc23)CC(C)O1` (configuration not stated), in assay [2], the AC40 was 12.5 µM.
In the case of `Cc1ccc(CNc2nc(-c3ccccn3)nnc2-c2ccccc2)cc1C`, the AC40 in assay [2] was 0.83 µM.
Still for that read-out and setting: for `c1ccc(-c2nnc(Nc3nc(-c4ccccn4)nnc3-c3ccccc3)s2)cc1` the value was 1.08 µM; for `c1ccc(-c2nnc(-c3ccccn3)nc2NCCc2ccccn2)cc1`, 6.47 µM; for `O=C(Nc1cn2ccccc2n1)c1cc(-c2ccccc2)on1`, 5.31 µM.
As to `O=C(Nc1nnc(-c2ccccc2)s1)c1cc(-c2ccccc2)on1`, the activation in assay [1] was 2.88% (inactive).
In the case of `O=C(NCCCCO)c1cc(-c2ccccc2)on1`, the AC40 in assay [2] was 9.04 µM.
On the same count and under the same terms, for `OCCCNc1nc(-c2ccccn2)nnc1-c1ccccc1` the value was 8.68 µM; for `Cn1c(-c2ccccc2)cnc1Nc1nc(-c2ccccn2)nnc1-c1ccccc1`, 4.51 µM; for `c1ccc(-c2nnc(-c3ccccn3)nc2Nc2cnc3ccccc3n2)cc1`, 1.48 µM.
Still for that read-out and setting: the same measure for `CC(C)(C)CCNc1nc(-c2ccccn2)nnc1-c1ccccc1`: 0.782 µM and 0.753 µM.
For `O=C(c1cc(-c2ccccc2)on1)N1CCC(N2CCCC2)CC1`, the activation in assay [1] was 5.5% (inactive).
Turning to `c1ccc(-c2nnc(-c3ccccn3)nc2NCC2CCOCC2)cc1`, the AC40 in assay [2] is 6.69 µM.
Take `O=C(NC1Cc2ccccc2C1)c1cc(-c2ccccc2)on1`: the activation in assay [1] was -6% (inactive).
Consider `Cc1cccc(Nc2nc(-c3ccccn3)nnc2-c2ccccc2)n1`, for which the AC40 in assay [2] is 2.98 µM.
The same measure, in the same setting: for `N#CC1(c2ccccc2)CCN(Cc2ccc(O)c3ncccc23)CC1` the value was 31.9 µM; for `c1ccc(-c2nnc(-c3ccccn3)nc2NCc2cccnc2)cc1`, 3.44 µM.
On the same count and under the same terms, the same measure for `Oc1ccc(CN2CCC3CCCCC3C2)c2cccnc12` (configuration not stated): 1.58 µM.
Same read-out and setting: the same measure for `c1ccc(-c2nnc(-c3ccccn3)nc2N2CCC(N3CCOCC3)CC2)cc1`: 6.33 µM.
Consider `c1ccc(-c2nnc(-c3ccccn3)nc2Nc2nc3ccccc3s2)cc1`, for which, in assay [2], the AC40 is 0.427 µM.
On to `O=C(NCCCn1ccnc1)c1cc(-c2ccccc2)on1`, for which the AC40 in assay [2] is 17.2 µM.
Regarding `O=C(NCCCN1CCOCC1)c1cc(-c2ccccc2)on1`, in assay [2], the AC40 is 28 µM.
On to `c1ccc(-c2ccc(CNc3nc(-c4ccccn4)nnc3-c3ccccc3)cc2)cc1`, for which the AC40 in assay [2] was 0.276 µM.
Still for that read-out and setting: for `O=C(Nc1ncc2ccccc2n1)c1cc(-c2ccccc2)on1` the value was 29.4 µM; for `Cc1ccccc1CNC(=O)c1cc(-c2ccccc2)on1`, > 38 µM (inactive); for `CC(C)(C)OC(=O)N1CCN(Cc2ccc(O)c3ncccc23)CC1`, 9.12 µM.
Regarding `c1ccc(-c2nnc(-c3ccccn3)nc2N2CCC(c3ccccc3)C2)cc1` (configuration not stated), the AC40 in assay [2] is 1.05 µM.
With `O=C(NCc1ccccc1)c1cc(-c2ccccc2)on1`, the activation in assay [1] is -3.24% (inactive).
On the same count and under the same terms, for `Cc1ccc(NC(=O)c2cc(-c3ccccc3)on2)cn1` the value was 4.97% (inactive); for `O=C(c1cc(-c2ccccc2)on1)N1CCC(N2CCOCC2)CC1`, 12.2% (inactive).
Consider `Cc1ccc(Nc2nc(-c3ccccn3)nnc2-c2ccccc2)cn1`, for which, in assay [2], the AC40 is 4.94 µM.
With `CN(C)CCNC(=O)c1cc(-c2ccccc2)on1`, the activation in assay [1] is -3.96% (inactive).
Regarding `c1ccc(-c2nnc(-c3ccccn3)nc2NCCCN2CCOCC2)cc1`, the AC40 in assay [2] is 6.44 µM.

The record behind these values is PubChem BioAssay AID493230 (Broad Institute, 2011).
